Screens as filed in PubChem.
Compounds with a hit are over-represented: about 1.9% of the library has one in this group of screens.
CHRM5 agonist: agonists of human muscarinic M5 receptor (CHRM5) | P08912 | CHO-K1 hM5 cells, Fluo-8 calcium fluorescence; 0% DMSO wells, 100% maximal acetylcholine response | activation, % at 3 µM | actives 0.19% (n = 360,000) | AID 624037;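 active means activation above the run's mean over test compounds plus 3 SD, cut at about 23% in these data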;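 further: signal is peak over basal fluorescence ratio across the kinetic read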
M5 PAM: potentiates acetylcholine response at human M5 receptor; P08912; CHO-K1 hM5, Fluo-8 calcium, ACh EC20 PAM; 0% = ACh EC20, 100% = ACh EC100; activation, % at 3 µM; actives 0.3% (n = 360,000);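 active means activation above the run cutoff, the mean activation of all test compounds plus 3 SD, cut at about 18% in these data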
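system = human M5 receptor in CHO-K1 cells | compound = one concentration, 3 µM final (nominal) | schedule = Post-acetylcholine fluorescence recording 140 s | signal = Fluo-8 calcium dye fluorescence, kinetic read | benchmarks = low control EC20 acetylcholine (0%), high control EC100 acetylcholine (100%) | repeats = singlicate, one well per test compound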
M5 antag: antagonists of human muscarinic M5 receptor (CHRM5); CHO-hM5 cells, Fluo-8 calcium fluorescence, ACh EC80; inhibition, % at 3 µM; actives 0.59% (n = 360,000); AID 624040;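 active means inhibition above a per-plate cutoff, the mean of that plate's test compounds plus 3 SD, cut at about 27% in these data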;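 further: 0% = acetylcholine EC80 with DMSO and 100% = DMSO without agonist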
M4 antag: antagonists of human muscarinic M4 receptor (CHRM4); P08173; inhibition, % at 3 µM; actives 0.73% (n = 360,000); AID 624125; CHO-hM4 cells, ACh EC80, Fluo-8 calcium fluorescence;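 active means inhibition above its plate's cutoff, the mean inhibition of sample wells plus 3 SD, cut at about 27% in these data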;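 further: 0% = acetylcholine EC80 with DMSO and 100% = DMSO without agonist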
Target sequence (P08173 whole entry, looked up): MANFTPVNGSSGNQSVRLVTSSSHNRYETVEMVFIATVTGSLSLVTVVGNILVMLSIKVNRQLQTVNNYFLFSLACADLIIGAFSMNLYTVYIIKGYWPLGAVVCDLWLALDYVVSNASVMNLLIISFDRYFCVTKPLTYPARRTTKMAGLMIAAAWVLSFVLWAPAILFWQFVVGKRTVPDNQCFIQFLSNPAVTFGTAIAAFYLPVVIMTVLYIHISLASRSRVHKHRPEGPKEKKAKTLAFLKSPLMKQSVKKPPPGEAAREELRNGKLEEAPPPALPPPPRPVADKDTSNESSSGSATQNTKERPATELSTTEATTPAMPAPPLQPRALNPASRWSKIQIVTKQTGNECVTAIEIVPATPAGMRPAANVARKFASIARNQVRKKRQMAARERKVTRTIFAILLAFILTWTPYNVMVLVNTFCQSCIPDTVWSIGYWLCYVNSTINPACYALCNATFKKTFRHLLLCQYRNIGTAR
M4 ag: CHRM4 agonism in calcium assay. P08173. CHO-K1 hM4/Gqi5, Fluo-8 calcium fluorescence; vehicle 0%, full acetylcholine response 100%. activation, % at 3 µM. actives 0.14% (n = 360,000);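 active means activation above the run mean over all test wells plus 3 SD, cut at about 32% in these data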;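 further: peak over basal fluorescence ratio per well then scaled between controls; 0% = DMSO wells and 100% = acetylcholine at EC100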
CHRM4 PAM: positive allosteric modulators of human muscarinic M4 receptor; P08173; CHO-K1 hM4/Gqi5, Fluo-8 calcium fluorescence, ACh EC20; 0% = ACh EC20, 100% = maximal ACh; activation, % at 3 µM; actives 0.4% (n = 360,000); AID 624126;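 active means activation above its plate's cutoff, the mean activation of sample wells plus 3 SD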
The depositor's hits bear a star.

SMILES	CHRM5 agonist	M5 PAM	M5 antag	M4 antag	M4 ag	CHRM4 PAM
COc1ccc(CN(C)C(=O)/C=C/[C@H]2O[C@@H](n3cnc4c(N)ncnc43)[C@H](O)[C@@H]2O)cc1OC	0	-2	7	-16	0	12
OC(CNCC#Cc1ccccc1)c1ccccc1 (stereo not given)	-1	0	5	-8	1	0
CC[C@H](C)Cc1cn([C@@H](CCCN=C(NC(=O)OC(C)(C)C)NC(=O)OC(C)(C)C)C(=O)NCCCCCCCCCCC(=O)N2CCN(C(=O)OC(C)(C)C)CC2)nn1	-11	-5	6	36*	1	-14
CCOC(=O)c1ccc(NC(=O)c2ncn3c2C(=O)N[C@H](C)C3)cc1	1	-4	-7	-23	0	17*
COc1ccc(C(=O)OC2CCN(C)CC2)cc1	-7	4	-11	-15	1	31*
C[C@]12C=CC(=O)C=C1CC[C@H]1[C@@H]3C[C@@H](O)[C@](O)(C(=O)CO)[C@@]3(C)C[C@H](O)[C@@]12F	48*	-18	0	-22	4	1
CC(C)C12CN3CC(C(C)C)(CN(C1)C3c1ccccc1)C2O (stereo not given)	6	-2	1	0	1	32*
CCCCCc1ccc(OCCOCCn2c[n+](C)c3ccccc32)c(CCCCC)c1	-10	-10	21	58*	2	-19
Cc1ccc(NC(=O)C(C)Sc2nnc3n2CCCCC3)cc1S(=O)(=O)N1CCOCC1 (stereo not given)	0	-1	15	-3	1	8
CCOC(=O)c1ccc(S(=O)(=O)N2CCC(C(=O)NCC3COc4ccccc4O3)CC2)cc1 (stereo not given)	-1	-3	7	4	3	4
CCCn1cnnc1CNC(=O)[C@H]1O[C@@H](n2ccc(N)nc2=O)[C@H](O)[C@@H]1O	1	2	-9	1	0	2
COc1ccccc1C(CNC(=O)c1cccc(S(=O)(=O)Nc2ccc(F)cc2)c1)N1CCCC1 (stereo not given)	-12	-46	47*	36*	3	-16
O=C(NN=Cc1c(O)ccc2ccccc12)c1ccncc1	46*	-19	9	-3	11	-2
C/C(=N\NC(=O)c1nn(C)c(C)c1Br)c1cccc(NC(=O)c2ccoc2C)c1	-4	22*	11	17	2	5
CCc1c(C)nc2ncnn2c1NCCc1ccc(OC)c(OC)c1	1	-6	13	-2	3	-2
CCCC1NC(=O)c2cc3ccccc3cc2-n2c1nc1cc(F)ccc1c2=O (stereo not given)	-2	-11	-5	-9	9	-1
Cc1cc(N2CCC(C)CC2)c(F)cc1[N+](=O)[O-]	3	4	-11	-3	0	1
N=c1sccn1CC(=O)NCCc1ccc(Cl)cc1Cl	-7	-9	7	35*	0	-18
CCOC(=O)[C@]12CCC=C1N(Cc1ccc3c(c1)OCO3)C(=O)[C@H](CC(=O)N1CCOCC1)C2	-1	-2	2	-1	0	5
CCOC(=O)Cn1c(=N)n(CCOc2ccc(OC)cc2)c2ccccc21	-5	5	1	7	2	4
CC(=NNc1nc2ccccc2s1)c1ncccn1	11	1	16	48*	12	0
O=C(C(=O)N1CCN(C(=O)OCc2ccccc2)CC1)c1cccnc1	0	-5	9	8	1	-3
Cc1ccc2c(c1C)NC(=O)C21N2CCCC2C(C(=O)c2ccc3ccccc3c2)C12C(=O)Nc1ccccc12 (stereo not given)	8	19*	6	3	0	11
CCOc1cc(C(=O)Nc2ccc(N3CCN(C(C)=O)CC3)cc2)cc(OCC)c1OCC	4	18*	-8	-5	1	1
CSCCC(NC(=O)OCc1ccccc1)NC(=O)OCc1ccccc1	4	-18	11	-7	18	-10
Nc1c(C(=O)O)sc2nc(-c3ccccc3)cc(-c3ccc(Cl)cc3)c12	1	-2	14	-3	-1	-11
COc1cccc(NS(=O)(=O)c2ccc(-n3cccn3)cc2)c1	4	-14	18	31*	26	-12
C=CCNC(=O)CN1C2CCCC1CC(NC(=O)c1ccccc1C)C2 (stereo not given)	-1	0	0	3	1	10
